What was measured:
Endothelin-1 receptor [1] = target: T1, Endothelin-1 receptor (Sus scrofa, UniProt Q29010); assay: In vitro inhibition of [125I]ET1 binding to Endothelin A receptor in porcine aortic membrane from endothelial cells; format: cell membranes; details: in the assay text read “with endothelium removed” for “from endothelial cells”
T1 sequence (Q29010 whole entry): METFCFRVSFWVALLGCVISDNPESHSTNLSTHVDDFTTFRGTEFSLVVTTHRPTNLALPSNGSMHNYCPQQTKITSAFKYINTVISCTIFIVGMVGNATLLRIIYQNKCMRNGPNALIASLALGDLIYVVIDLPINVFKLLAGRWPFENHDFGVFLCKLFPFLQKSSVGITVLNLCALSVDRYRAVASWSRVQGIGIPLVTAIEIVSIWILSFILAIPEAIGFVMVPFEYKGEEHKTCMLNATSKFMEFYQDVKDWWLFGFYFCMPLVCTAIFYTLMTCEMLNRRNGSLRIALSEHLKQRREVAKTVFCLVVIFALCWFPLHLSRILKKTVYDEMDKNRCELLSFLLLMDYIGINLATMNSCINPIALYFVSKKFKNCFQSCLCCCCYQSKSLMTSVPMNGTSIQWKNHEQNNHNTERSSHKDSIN
Outline: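 Endothelium-free porcine aorta homogenized in 10 mM MOPS (pH 7.4) with 20% sucrose. Membranes spun 1000g 15 min, then supernatant 90000g 45 min, and resuspended in 5 mM HEPES-Tris. Incubated with 20 pM final 125I-ET-1 and graded compound concentrations in 50 mM Tris-HCl pH 7.4, 0.1% BSA, protease inhibitors, EDTA, 2 h at 25 °C. Filtered, washed, gamma-counted.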

[2] = target: T2, Endothelin receptor type B (Homo sapiens, UniProt P24530); assay: Ability to inhibit specific binding of [125I]- -ET-1 to human GH cells which express endothelin B receptor; format: cell-based
T2 sequence (P24530 whole entry): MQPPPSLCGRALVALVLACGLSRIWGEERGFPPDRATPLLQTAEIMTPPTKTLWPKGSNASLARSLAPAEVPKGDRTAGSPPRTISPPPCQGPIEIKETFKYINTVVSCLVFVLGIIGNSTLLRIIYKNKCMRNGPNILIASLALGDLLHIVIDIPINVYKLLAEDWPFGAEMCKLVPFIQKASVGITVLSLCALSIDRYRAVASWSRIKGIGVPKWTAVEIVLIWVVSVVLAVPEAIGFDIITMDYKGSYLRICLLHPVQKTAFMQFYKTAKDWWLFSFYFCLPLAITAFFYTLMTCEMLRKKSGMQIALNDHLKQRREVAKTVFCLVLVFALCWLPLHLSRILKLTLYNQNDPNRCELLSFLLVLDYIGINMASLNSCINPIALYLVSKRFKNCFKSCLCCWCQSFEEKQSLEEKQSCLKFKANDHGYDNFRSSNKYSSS

Endothelin-1 receptor [3] = target: T3, Endothelin-1 receptor (Rattus norvegicus, UniProt P26684); assay: In vitro for specific binding of [125I]ET1 to A10 cell expressed in endothelin A receptor; format: cell-based
T3 sequence (P26684 whole entry): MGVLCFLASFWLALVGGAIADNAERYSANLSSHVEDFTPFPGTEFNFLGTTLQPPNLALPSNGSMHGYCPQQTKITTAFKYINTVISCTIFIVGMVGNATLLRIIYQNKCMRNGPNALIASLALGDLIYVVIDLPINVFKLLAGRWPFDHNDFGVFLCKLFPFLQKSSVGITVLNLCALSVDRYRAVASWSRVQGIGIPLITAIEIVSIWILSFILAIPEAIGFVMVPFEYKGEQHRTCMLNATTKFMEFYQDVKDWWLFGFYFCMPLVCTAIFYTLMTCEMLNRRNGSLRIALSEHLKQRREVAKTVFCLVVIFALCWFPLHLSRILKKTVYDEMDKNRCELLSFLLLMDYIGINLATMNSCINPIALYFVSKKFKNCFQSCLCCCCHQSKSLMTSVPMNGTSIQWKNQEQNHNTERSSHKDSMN

Row | SMILES | IC50 (Endothelin-1 receptor [1]) [nM] | IC50 [2] [nM] | IC50 (Endothelin-1 receptor [3]) [nM]
1 | COc1cccc(Oc2c(NS(=O)(=O)c3ccc(C(C)(C)C)cc3)ncnc2OCCO)c1 | 160 | 1100 | 230
2 | COc1ccccc1Oc1c(NS(=O)(=O)c2ccc(C(C)(C)C)cc2)nc(-c2ncccn2)nc1OCCO [BOSENTAN SODIUM] | 7.5 | – | 1.4

Reference: ChEMBL document CHEMBL1134624, “Potent and selective ET-A antagonists. 1. Syntheses and structure-activity relationships of N-(6-(2-(aryloxy)ethoxy)-4-pyrimidinyl)sulfonamide derivatives” (J Med Chem, 2001)
